Laboratory results as given in ChEMBL document CHEMBL1152848, “Penetratin and derivatives acting as antifungal agents” (2009).
Peptide text beside a SMILES is read from it.

How the values were obtained:
Assay type in all cases: functional
Candida albicans [1] = assay: Antifungal activity against Candida albicans ATCC 10231 assessed as growth inhibition at 100 uM after 24 hrs; settings: ATCC 10231, 24 h
Outline: (§1)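 Percent growth inhibition in 96-well microdilution, RPMI-1640. Peptide stocks in DMSO (≤2%), diluted to final 200–12.5 µM. Inoculum adjusted to 1-5 × 10^3 CFU/ml, grown beforehand on Sabouraud–chloramphenicol agar 48 h at 30 °C. Compound-free growth control with matching DMSO, plus sterility control. Incubated 24 h at 35 °C in a moist dark chamber, then read by microplate reader. Amphotericin B as 100% inhibition reference. Duplicates.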

Candida albicans [2] = assay: Antifungal activity against Candida albicans ATCC 10231 assessed as growth inhibition at 50 uM after 24 hrs; settings: ATCC 10231, 24 h; outline: as §1
Candida albicans [3] = assay: Antifungal activity against Candida albicans ATCC 10231 assessed as growth inhibition at 25 uM after 24 hrs; settings: ATCC 10231, 24 h; outline: as §1
Candida albicans [4] = assay: Antifungal activity against Candida albicans ATCC 10231 assessed as growth inhibition at 12.5 uM after 24 hrs; settings: ATCC 10231, 24 h; outline: as §1
Cryptococcus neoformans [5] = assay: Antifungal activity against Cryptococcus neoformans ATCC 32264 assessed as growth inhibition at 200 uM after 48 hrs; settings: ATCC 32264, 48 h
Outline: (§2)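 Percent growth inhibition by broth microdilution in RPMI-1640. Peptides were dissolved in DMSO (≤2%) and diluted to final 200–12.5 µM. Inoculum 1-5 × 10^3 CFU/ml, cells maintained on Sabouraud agar. Growth control (medium, inoculum, same DMSO, no compound) and sterility control per strain. Plates held 48 h at 35 °C, moist and dark, then read by microplate reader. Amphotericin B positive control. Duplicate tests.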

Cryptococcus neoformans [6] = assay: Antifungal activity against Cryptococcus neoformans ATCC 32264 assessed as growth inhibition at 100 uM after 48 hrs; settings: ATCC 32264, 48 h; outline: as §2
Cryptococcus neoformans [7] = assay: Antifungal activity against Cryptococcus neoformans ATCC 32264 assessed as growth inhibition at 50 uM after 48 hrs; settings: ATCC 32264, 48 h; outline: as §2
Cryptococcus neoformans [8] = assay: Antifungal activity against Cryptococcus neoformans ATCC 32264 assessed as growth inhibition at 25 uM after 48 hrs; settings: ATCC 32264, 48 h; outline: as §2
Cryptococcus neoformans [9] = assay: Antifungal activity against Cryptococcus neoformans ATCC 32264 assessed as growth inhibition at 12.5 uM after 48 hrs; settings: ATCC 32264, 48 h; outline: as §2
Candida albicans [10] = assay: Antifungal activity against Candida albicans ATCC 10231 assessed as growth inhibition at 200 uM after 24 hrs; settings: ATCC 10231, 24 h; outline: as §1

| Molecule | inhibition at 100 µM (Candida albicans [1]) | inhibition at 50 µM (Candida albicans [2]) | inhibition at 25 µM (Candida albicans [3]) | inhibition at 12.5 µM (Candida albicans [4]) | inhibition at 200 µM (Cryptococcus neoformans [5]) | inhibition at 100 µM (Cryptococcus neoformans [6]) | inhibition at 50 µM (Cryptococcus neoformans [7]) | inhibition at 25 µM (Cryptococcus neoformans [8]) | inhibition at 12.5 µM (Cryptococcus neoformans [9]) | inhibition at 200 µM (Candida albicans [10]) |
| --- | --- | --- | --- | --- | --- | --- | --- | --- | --- | --- |
| NCCCC[C@H](NC(=O)[C@H](CCCCN)NC(=O)[C@H](Cc1c[nH]c2ccccc12)NC(=O)[C@@H](N)CCCCN)C(N)=O (H-KWKK-NH2) | 2% | 0% | 0% | 0% | 0% | 0% | 0% | 0% | 0% | 9% |
| N=C(N)NCCC[C@H](N)C(=O)N[C@@H](CCC(N)=O)C(=O)N[C@@H](CCCCN)C(=O)N[C@@H](CCCCN)C(N)=O (H-RQKK-NH2) | 0% | 0% | 0% | 0% | 100% | 100% | 92% | 62% | 32% | 6% |
| C[C@@H]1[C@H](O)[C@@H](C)/C=C/C=C/C=C/C=C/C=C/C=C/C=C/[C@H](O[C@@H]2O[C@H](C)[C@@H](O)[C@H](N)[C@@H]2O)C[C@@H]2O[C@](O)(C[C@@H](O)C[C@@H](O)[C@H](O)CC[C@@H](O)C[C@@H](O)CC(=O)O[C@H]1C)C[C@H](O)[C@H]2C(=O)O [AMPHOTERICIN B] | 100% | 100% | 100% | 100% | 100% | 100% | 100% | 100% | 100% | 100% |
| CC(=O)N1CCN(c2ccc(OCC3COC(Cn4ccnc4)(c4ccc(Cl)cc4Cl)O3)cc2)CC1 (stereo not given) [KETOCONAZOLE] | 100% | 100% | 100% | 100% | 100% | 100% | 100% | 100% | 100% | 100% |
| CC[C@H](C)[C@H](NC(=O)[C@H](CCCCN)NC(=O)[C@@H](NC(=O)[C@H](CCC(N)=O)NC(=O)[C@@H](N)CCCNC(=N)N)[C@@H](C)CC)C(=O)N[C@@H](Cc1c[nH]c2ccccc12)C(=O)N[C@@H](Cc1ccccc1)C(=O)N[C@@H](CCC(N)=O)C(=O)N[C@@H](CC(N)=O)C(=O)N[C@@H](CCCNC(=N)N)C(=O)N[C@@H](CCCNC(=N)N)C(=O)N[C@@H](CCSC)C(=O)N[C@@H](CCCCN)C(=O)N[C@@H](Cc1c[nH]c2ccccc12)C(=O)N[C@@H](CCCCN)C(=O)N[C@@H](CCCCN)C(N)=O [PENETRATIN] | 100% | 95% | 91% | 4% | 100% | 100% | 100% | 100% | 90% | 100% |
| H-RKFRRKFKK-NH2 | 44% | 33% | 23% | 0% | 73% | 11% | 13% | 9% | 0% | 61% |
| H-RKRRKKK-NH2 | 12% | 0% | 0% | 0% | 60% | 14% | 19% | 10% | 0% | 43% |
| H-RKRRKWKK-NH2 | 13% | 0% | 0% | 0% | 100% | 33% | 11% | 6% | 0% | 29% |
| H-RKWRRKWKK-NH2 | 76% | 58% | 40% | 15% | 99% | 68% | 14% | 16% | 0% | 100% |
| H-WKQKNIKWRFRQKMIR-NH2 | 52% | 0% | 0% | 0% | 96% | 92% | 36% | 28% | 0% | 60% |
